Measurements taken from ChEMBL document CHEMBL4689842, “EUbOPEN Chemogenomics Library wave 1” (2021).

Tests used:
Format in all cases: toxicity, cell-based
U2OS [1] = assay: Multiplex assay against U2OS; details: human
Outline: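 Phenotypes for tubulin, mitochondrial mass and membrane permeability are expressed as per cents of healthy-nucleus cells. Cells were stained live at seeding with Hoechst33342, BioTracker Green Microtubule Cytoskeleton Dye, MitoTracker Red and Annexin V Alexa Fluor 680, then imaged after compound addition on a CQ1 microscope at 37°C and 5% CO2. Machine-learning gating in CellPathfinder separated Hoechst high-intensity objects from normal cells, divided normal cells by nuclear state (healthy, pyknosed, fragmented) and divided pyknosed cells into mitotic or apoptotic.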

U2OS [2] = assay: Incucyte cell viability with U2OS; details: human, 10 µM, compound concentration 10 uM; also: filed as whole numbers so only -1 and 0 and 1 occur
HEK-293T = assay: Incucyte cell viability with HEK293T; details: human, 10 µM, compound concentration 10 uM; also: filed as whole numbers so only -1 and 0 and 1 occur
[3] = 12 h, 1 µM, compound concentration 1 uM, replicate 1
[4] = 12 h, 1 µM, compound concentration 1 uM, replicate 2
[5] = 12 h, 10 µM, compound concentration 10 uM, replicate 1
[6] = 12 h, 10 µM, compound concentration 10 uM, replicate 2
[7] = 24 h, 1 µM, compound concentration 1 uM, replicate 1
[8] = 24 h, 1 µM, compound concentration 1 uM, replicate 2
[9] = 24 h, 10 µM, compound concentration 10 uM, replicate 1
[10] = 24 h, 10 µM, compound concentration 10 uM, replicate 2
[11] = 48 h, 1 µM, compound concentration 1 uM, replicate 1
[12] = 48 h, 1 µM, compound concentration 1 uM, replicate 2
[13] = 48 h, 10 µM, compound concentration 10 uM, replicate 1
[14] = 48 h, 10 µM, compound concentration 10 uM, replicate 2
[15] = 6 h, replicate number 1, timepoint 6 hours
[16] = 12 h, replicate number 1, timepoint 12 hours
[17] = 18 h, replicate number 1, timepoint 18 hours
[18] = 24 h, replicate number 1, timepoint 24 hours
[19] = 0 h, replicate number 2, timepoint 0 hours

## Nc1ccc(C(=O)Nc2cccc(-c3nc(N4CCOCC4)c4oc5ncccc5c4n3)c2)cn1
U2OS [1]; [3]
  Population Apoptotic (%): 42%
  Population Fragmented Nuclei (%): 20%
  Population Healthy Nuclei (%): 64%
  Population Hoechst High Intensity Objects (%): 10%
  Population Mitochondria Different-Phenotype (%): 36%
  Population Mitotic Cells (%): 57%
  Population Normal (%): 89%
  Population Pyknosed Nuclei (%): 15%
  Population Tubulin-Different-Phenotype (%): 54%
  Total Cell Count: 215
U2OS [1]; [4]
  Population Apoptotic (%): 9%
  Population Healthy Nuclei (%): 61%
  Population Mitochondria Different-Phenotype (%): 21%
  Population Mitotic Cells (%): 90%
  Population Pyknosed Nuclei (%): 17%
  Population Tubulin-Different-Phenotype (%): 28%
  Total Cell Count: 55
U2OS [1]; [5]
  Population Apoptotic (%): 56%
  Population Fragmented Nuclei (%): 57%
  Population Healthy Nuclei (%): 24%
  Population Hoechst High Intensity Objects (%): 21%
  Population Mitochondria Different-Phenotype (%): 83%
  Population Mitotic Cells (%): 43%
  Population Normal (%): 78%
  Population Pyknosed Nuclei (%): 18%
  Population Tubulin-Different-Phenotype (%): 93%
  Total Cell Count: 191
U2OS [1]; [6]
  Population Apoptotic (%): 51%
  Population Fragmented Nuclei (%): 62%
  Population Healthy Nuclei (%): 15%
  Population Hoechst High Intensity Objects (%): 19%
  Population Mitochondria Different-Phenotype (%): 76%
  Population Mitotic Cells (%): 48%
  Population Normal (%): 80%
  Population Pyknosed Nuclei (%): 22%
  Population Tubulin-Different-Phenotype (%): 90%
  Total Cell Count: 69
U2OS [1]; [7]
  Population Apoptotic (%): 46%
  Population Fragmented Nuclei (%): 16%
  Population Healthy Nuclei (%): 65%
  Population Hoechst High Intensity Objects (%): 7%
  Population Mitochondria Different-Phenotype (%): 31%
  Population Mitotic Cells (%): 53%
  Population Normal (%): 92%
  Population Pyknosed Nuclei (%): 17%
  Population Tubulin-Different-Phenotype (%): 51%
  Total Cell Count: 221
U2OS [1]; [8]
  Population Apoptotic (%): 21%
  Population Fragmented Nuclei (%): 28%
  Population Healthy Nuclei (%): 52%
  Population Hoechst High Intensity Objects (%): 5%
  Population Mitochondria Different-Phenotype (%): 42%
  Population Mitotic Cells (%): 78%
  Population Normal (%): 95%
  Population Pyknosed Nuclei (%): 18%
  Population Tubulin-Different-Phenotype (%): 27%
  Total Cell Count: 57
U2OS [1]; [9]
  Population Apoptotic (%): 80%
  Population Fragmented Nuclei (%): 59%
  Population Healthy Nuclei (%): 14%
  Population Hoechst High Intensity Objects (%): 23%
  Population Mitochondria Different-Phenotype (%): 88%
  Population Mitotic Cells (%): 19%
  Population Normal (%): 76%
  Population Pyknosed Nuclei (%): 26%
  Population Tubulin-Different-Phenotype (%): 81%
  Total Cell Count: 201
U2OS [1]; [10]
  Population Apoptotic (%): 84%
  Population Fragmented Nuclei (%): 60%
  Population Healthy Nuclei (%): 5%
  Population Hoechst High Intensity Objects (%): 19%
  Population Mitochondria Different-Phenotype (%): 100%
  Population Mitotic Cells (%): 15%
  Population Normal (%): 80%
  Population Pyknosed Nuclei (%): 34%
  Population Tubulin-Different-Phenotype (%): 100%
  Total Cell Count: 80
U2OS [1]; [11]
  Population Apoptotic (%): 57%
  Population Fragmented Nuclei (%): 18%
  Population Healthy Nuclei (%): 60%
  Population Hoechst High Intensity Objects (%): 9%
  Population Mitochondria Different-Phenotype (%): 28%
  Population Mitotic Cells (%): 42%
  Population Normal (%): 90%
  Population Pyknosed Nuclei (%): 21%
  Population Tubulin-Different-Phenotype (%): 45%
  Total Cell Count: 240
U2OS [1]; [12]
  Population Apoptotic (%): 25%
  Population Fragmented Nuclei (%): 28%
  Population Healthy Nuclei (%): 53%
  Population Hoechst High Intensity Objects (%): 7%
  Population Mitochondria Different-Phenotype (%): 22%
  Population Mitotic Cells (%): 75%
  Population Normal (%): 92%
  Population Pyknosed Nuclei (%): 17%
  Population Tubulin-Different-Phenotype (%): 24%
  Total Cell Count: 56
U2OS [1]; [13]
  Population Fragmented Nuclei (%): 62%
  Population Healthy Nuclei (%): 5%
  Population Hoechst High Intensity Objects (%): 23%
  Population Mitochondria Different-Phenotype (%): 76%
  Population Normal (%): 76%
  Population Pyknosed Nuclei (%): 31%
  Population Tubulin-Different-Phenotype (%): 66%
  Total Cell Count: 244
U2OS [1]; [14]
  Population Apoptotic (%): 91%
  Population Fragmented Nuclei (%): 65%
  Population Healthy Nuclei (%): 8%
  Population Hoechst High Intensity Objects (%): 16%
  Population Mitochondria Different-Phenotype (%): 100%
  Population Mitotic Cells (%): 8%
  Population Normal (%): 83%
  Population Pyknosed Nuclei (%): 26%
  Population Tubulin-Different-Phenotype (%): 100%
  Total Cell Count: 98
U2OS [2]; 0 h, replicate number 1, timepoint 0 hours
  Growth Rate: 0
U2OS [2]; [15]
  Growth Rate: 1
U2OS [2]; [16]
  Growth Rate: 0
U2OS [2]; [17]
  Growth Rate: 0
U2OS [2]; 18 h, replicate number 2, timepoint 18 hours
  Growth Rate: 1
U2OS [2]; [18]
  Growth Rate: 0
HEK-293T; [19]
  Growth Rate: 0
HEK-293T; [15]
  Growth Rate: 0
HEK-293T; [16]
  Growth Rate: 0
HEK-293T; [17]
  Growth Rate: 0
HEK-293T; [18]
  Growth Rate: 0

## c1ccc2oc(-c3csc(C4CCN(Cc5nc6ncccc6[nH]5)CC4)n3)cc2c1
U2OS [1]; [3]
  Population Apoptotic (%): 8%
  Population Fragmented Nuclei (%): 2%
  Population Healthy Nuclei (%): 90%
  Population Hoechst High Intensity Objects (%): 3%
  Population Membrane Permeable-Phenotype (%): 12%
  Population Mitochondria Different-Phenotype (%): 15%
  Population Mitotic Cells (%): 91%
  Population Normal (%): 96%
  Population Pyknosed Nuclei (%): 6%
  Population Tubulin-Different-Phenotype (%): 10%
  Total Cell Count: 182
U2OS [1]; [4]
  Population Apoptotic (%): 25%
  Population Fragmented Nuclei (%): 8%
  Population Healthy Nuclei (%): 85%
  Population Hoechst High Intensity Objects (%): 7%
  Population Membrane Permeable-Phenotype (%): 8%
  Population Mitochondria Different-Phenotype (%): 27%
  Population Mitotic Cells (%): 75%
  Population Normal (%): 92%
  Population Tubulin-Different-Phenotype (%): 15%
  Total Cell Count: 141
U2OS [1]; [5]
  Population Apoptotic (%): 42%
  Population Fragmented Nuclei (%): 4%
  Population Healthy Nuclei (%): 91%
  Population Hoechst High Intensity Objects (%): 3%
  Population Membrane Permeable-Phenotype (%): 9%
  Population Mitochondria Different-Phenotype (%): 25%
  Population Mitotic Cells (%): 57%
  Population Normal (%): 96%
  Population Pyknosed Nuclei (%): 3%
  Population Tubulin-Different-Phenotype (%): 29%
  Total Cell Count: 205
U2OS [1]; [6]
  Population Apoptotic (%): 25%
  Population Fragmented Nuclei (%): 7%
  Population Healthy Nuclei (%): 88%
  Population Hoechst High Intensity Objects (%): 15%
  Population Membrane Permeable-Phenotype (%): 18%
  Population Mitochondria Different-Phenotype (%): 34%
  Population Mitotic Cells (%): 75%
  Population Normal (%): 84%
  Population Pyknosed Nuclei (%): 4%
  Population Tubulin-Different-Phenotype (%): 34%
  Total Cell Count: 114
U2OS [1]; [7]
  Population Apoptotic (%): 40%
  Population Fragmented Nuclei (%): 2%
  Population Healthy Nuclei (%): 90%
  Population Hoechst High Intensity Objects (%): 2%
  Population Membrane Permeable-Phenotype (%): 7%
  Population Mitochondria Different-Phenotype (%): 16%
  Population Mitotic Cells (%): 60%
  Population Normal (%): 97%
  Population Tubulin-Different-Phenotype (%): 19%
  Total Cell Count: 223
U2OS [1]; [8]
  Population Apoptotic (%): 25%
  Population Fragmented Nuclei (%): 4%
  Population Healthy Nuclei (%): 88%
  Population Hoechst High Intensity Objects (%): 3%
  Population Membrane Permeable-Phenotype (%): 9%
  Population Mitochondria Different-Phenotype (%): 24%
  Population Mitotic Cells (%): 75%
  Population Normal (%): 96%
  Population Pyknosed Nuclei (%): 6%
  Population Tubulin-Different-Phenotype (%): 22%
  Total Cell Count: 181
U2OS [1]; [9]
  Population Apoptotic (%): 45%
  Population Fragmented Nuclei (%): 5%
  Population Healthy Nuclei (%): 90%
  Population Hoechst High Intensity Objects (%): 1%
  Population Membrane Permeable-Phenotype (%): 5%
  Population Mitochondria Different-Phenotype (%): 14%
  Population Mitotic Cells (%): 54%
  Population Normal (%): 98%
  Population Pyknosed Nuclei (%): 3%
  Total Cell Count: 282
U2OS [1]; [10]
  Population Apoptotic (%): 0%
  Population Fragmented Nuclei (%): 4%
  Population Healthy Nuclei (%): 91%
  Population Hoechst High Intensity Objects (%): 9%
  Population Membrane Permeable-Phenotype (%): 11%
  Population Mitochondria Different-Phenotype (%): 33%
  Population Mitotic Cells (%): 100%
  Population Normal (%): 90%
  Population Pyknosed Nuclei (%): 4%
  Population Tubulin-Different-Phenotype (%): 33%
  Total Cell Count: 137
U2OS [2]; [19]
  Growth Rate: 1
U2OS [2]; [15]
  Growth Rate: 0
U2OS [2]; [16]
  Growth Rate: 0
U2OS [2]; 12 h, replicate number 2, timepoint 12 hours
  Growth Rate: 1
U2OS [2]; [17]
  Growth Rate: 0
U2OS [2]; [18]
  Growth Rate: 1
U2OS [2]; 24 h, replicate number 2, timepoint 24 hours
  Growth Rate: 0
HEK-293T; [15]
  Growth Rate: 0
HEK-293T; [16]
  Growth Rate: 0
HEK-293T; [17]
  Growth Rate: 0
HEK-293T; [18]
  Growth Rate: 0
